Measurements pooled from the literature.
Lines come from different studies, so protocols differ.
Cell line: PC-3
Read-out: cell growth or viability

Structure (SMILES)	method	tested at	time	quantity	result
COc1cc2ncnc(Nc3ccc4c(c3)/C(=C/c3ccccc3)C(=O)N4)c2cc1OC	MTT	–	–	IC50	4.17 µM
Cc1c(Cc2ccccc2)c(=O)oc2c(C)c(OCC(=O)NN=Cc3ccc([N+](=O)[O-])cc3)ccc12	MTT	500 µg/mL	–	viability	5.03%
O=C(O)c1cccnc1Nc1cccc(C(F)(F)F)c1	SRB	–	48 h	GI50	> 30 µM
CCc1c(C)c2ccc(OCc3nnc(S)n3N)c(C)c2oc1=O	MTT	31.25 µg/mL	–	viability	58.5%
Cc1ccc(-c2cc(-c3ccc(N(C)C)cc3)c3c(=O)[nH]c(=O)[nH]c3n2)cc1	MTT	–	48 h	IC50	17.4 µM
O=C(NO)c1ccc(CNc2nc3cccc(-c4ccc5c(c4)OCO5)n3n2)cc1	SRB	–	–	GI50	0.63 µM
COc1ccc(-c2cc(-c3ccccc3Cl)c3c(=O)[nH]c(=O)[nH]c3n2)cc1	MTT	–	48 h	IC50	28.4 µM
CCOc1ccc2c(C)c(CC)c(=O)oc2c1C	MTT	500 µg/mL	–	viability	7.6%
Cc1nc(N(Cc2ccccc2)c2ccc3c(c2)/C(=C/c2ccccc2)C(=O)N3Cc2ccccc2)c2ccccc2n1 (mixture of isomers)	MTT	–	–	IC50	0.56 µM
CCc1c(C)c2ccc(OCC(=O)NNC(=S)Nc3ccccc3)c(C)c2oc1=O	MTT	1000 µg/mL	–	viability	2.47%
COc1ccc(-c2cc(-c3ccc(Cl)cc3)c3c(=O)n(C)c(=O)n(C)c3n2)cc1	MTT	–	48 h	IC50	13.5 µM
Cc1c(Cc2ccccc2)c(=O)oc2c(C)c(OCC(=O)NN=Cc3ccccc3)ccc12	MTT	250 µg/mL	–	viability	14.1%
COc1ccc(-c2cc(-c3ccc(N(C)C)cc3)c3c(=O)n(C)c(=O)n(C)c3n2)cc1	MTT	–	48 h	IC50	5.18 µM
Cc1nc(Nc2ccc3c(c2)/C(=C/c2ccccc2C)C(=O)N3C)c2ccccc2n1	MTT	–	–	IC50	15.9 µM
CCCOc1nc(-c2cccc(O)c2)cc(-c2cc3cc(Cl)ccc3nc2N2CCOCC2)c1C#N	MTT	–	72 h	IC50	0.542 µM
COc1ccc(-c2cc(-c3cccc(Br)c3)c3c(=O)n(C)c(=O)n(C)c3n2)cc1	MTT	–	48 h	IC50	18.4 µM
Cc1nc(Nc2ccc3c(c2)C(C)(C)C(=O)N3C)c2ccccc2n1	MTT	–	–	IC50	26.3 µM
